Test results: ChEMBL document CHEMBL4028879, “Structure-Activity Relationship Studies of Pyrimido[5,4-b]indoles as Selective Toll-Like Receptor 4 Ligands” (J Med Chem, 2017)
Active and inactive are the calls of the source. No cut-off for these calls is given here.

Key:
[1] = target: T1, Toll-like receptor 4 (Homo sapiens, UniProt O00206); assay: Agonist activity at human TLR4 expressed in HEK293 blue cells assessed as induction of NF-kappaB activation-mediated SEAP production after 20 to 24 hrs by colorimetric assay; assay type: cell-based
Outline: (§1)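 HEK-Blue cells expressing human or mouse TLR4, 2.5 × 10⁴/well in DMEM with 10% FBS, pyruvate, glutamine and antibiotics. Graded doses from 20 mM DMSO stocks, final DMSO 0.05%. Supernatants harvested after 20–24 h; SEAP read by colorimetric substrate at 630 nm. EC50 taken as the concentration giving 50% of maximal activation. LPS 100 ng/mL served as positive control.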

[2] = target: T2, Toll-like receptor 4 (Mus musculus, UniProt Q9QUK6); assay: Agonist activity at mouse TLR4 expressed in HEK293 blue cells assessed as induction of NF-kappaB activation-mediated SEAP production after 20 to 24 hrs by colorimetric assay; assay type: cell-based; outline: as §1
T2 sequence (Q9QUK6 whole entry): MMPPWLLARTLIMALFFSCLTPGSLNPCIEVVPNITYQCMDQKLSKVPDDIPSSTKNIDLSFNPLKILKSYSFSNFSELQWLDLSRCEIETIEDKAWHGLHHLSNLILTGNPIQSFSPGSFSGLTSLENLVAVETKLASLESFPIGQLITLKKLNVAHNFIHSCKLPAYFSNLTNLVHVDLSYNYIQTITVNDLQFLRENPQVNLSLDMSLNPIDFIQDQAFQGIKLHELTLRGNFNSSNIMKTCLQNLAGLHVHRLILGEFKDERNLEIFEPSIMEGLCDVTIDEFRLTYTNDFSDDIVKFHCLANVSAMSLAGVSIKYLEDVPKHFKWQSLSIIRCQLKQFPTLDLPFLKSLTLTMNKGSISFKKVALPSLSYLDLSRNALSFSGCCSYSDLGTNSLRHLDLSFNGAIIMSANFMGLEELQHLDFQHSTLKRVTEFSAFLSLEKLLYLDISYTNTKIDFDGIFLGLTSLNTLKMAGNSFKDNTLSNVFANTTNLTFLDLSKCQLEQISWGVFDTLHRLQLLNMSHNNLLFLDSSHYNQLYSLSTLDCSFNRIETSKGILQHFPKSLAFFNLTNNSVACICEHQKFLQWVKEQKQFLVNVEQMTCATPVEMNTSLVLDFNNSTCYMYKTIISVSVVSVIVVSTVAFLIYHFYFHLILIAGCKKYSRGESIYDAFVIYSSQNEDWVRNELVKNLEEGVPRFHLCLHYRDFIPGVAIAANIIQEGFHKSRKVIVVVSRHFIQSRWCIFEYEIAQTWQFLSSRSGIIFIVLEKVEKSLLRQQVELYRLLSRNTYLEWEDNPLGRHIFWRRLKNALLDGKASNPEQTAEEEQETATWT

[3] = Cytotoxicity against C57BL/6 mouse primary BMDC assessed as cell viability at 5 uM after 18 hrs by MTT assay relative to control; assay type: cell-based; conditions: primary BMDC (bone marrow-derived dendritic cells), read-out: Activity
[4] = target: T1, Toll-like receptor 4; assay: Agonist activity at TLR4 in human PBMC assessed as induction of IL-8 release at 0.1 to 10 uM after 18 hrs by ELISA
Outline: (§2)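 PBMC isolated from blood-bank buffy coats, 1 × 10⁶/mL, stimulated with graded compound doses for 18 h at 37°C, 5% CO₂. IL-6 and IL-8 in supernatants measured by ELISA. Data are mean ± SEM, representative of three independent experiments. Two-way ANOVA with Dunnett's post hoc test.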

[5] = target: T1, Toll-like receptor 4; assay: Agonist activity at TLR4 in human PBMC assessed as induction of IL-6 release at 0.1 to 10 uM after 18 hrs by ELISA; outline: as §2
[6] = tested on: HepG2; assay: Cytotoxicity against human HepG2 cells assessed as reduction in cell viability at 5 uM after 18 hrs by MTT assay; assay type: cell-based; conditions: hepg2, 18 h
Outline: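 HepG2 cells, 1 × 10⁴/well, exposed overnight (18 h) to 5 μM compound. MTT 0.5 mg/mL then added for six or more hours, followed by lysis and absorbance reading. Mean ± SEM of representative data from three independent experiments.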

[7] = target: T3, Toll-like receptor 4 (Mus musculus) (UniProt Q9QUK6); assay: Agonist activity at TLR4 in C57BL/6 mouse primary BMDC assessed as induction of CCL5 release at 0.1 to 10 uM after 18 hrs by ELISA
T3 sequence (whole entry): T2 sequence (Q9QUK6 whole entry)
Outline: (§3)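 BMDC from C57BL/6 mice, 1 × 10⁵ cells/well in RPMI 1640 with 10% FBS and penicillin/streptomycin. Graded doses for 18 h at 37°C, 5% CO₂. IL-6 or CCL5 in supernatants measured by ELISA, detection limit 15 pg/mL. Positive control ultrapure LPS-EB 10 ng/mL. Significance by two-way ANOVA with Dunnett's post hoc test.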

[8] = tested on: Mus musculus; assay: Immunostimulatory activity in wild type C57BL/6 mouse assessed as induction of IL-6 levels in serum at 20 nmol, iv measured at 3 hrs post dose by Luminex beads assay; assay type: functional, organism-based
Outline: (§4)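 Seven- to nine-week-old wild-type C57BL/6 mice (n = 6) injected iv with 20 nmol/animal in 0.1% DMSO in saline. Sera collected 3 h after injection; IL-6, IP-10 and KC quantified by Luminex bead assay, detection limit 2.56 pg/mL. Kruskal–Wallis test with Dunn's post hoc test.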

[9] = tested on: Mus musculus; assay: Immunostimulatory activity in wild type C57BL/6 mouse assessed as induction of keratinocyte chemo-attractant levels in serum at 20 nmol, iv measured at 3 hrs post dose by Luminex beads assay; assay type: functional, organism-based; outline: as §4
[10] = tested on: Mus musculus; assay: Immunostimulatory activity in wild type C57BL/6 mouse assessed as induction of IP-10 levels in serum at 20 nmol, iv measured at 3 hrs post dose by Luminex beads assay; assay type: functional, organism-based; outline: as §4
[11] = target: T3, Toll-like receptor 4 (Mus musculus); assay: Agonist activity at TLR4 in C57BL/6 mouse BMDC assessed as induction of IL-6 release at 0.1 to 10 uM after 18 hrs by ELISA; outline: as §3
[12] = target: T1, Toll-like receptor 4; assay: Agonist activity at human TLR4 expressed in HEK293 blue cells assessed as induction of NF-kappaB activation-mediated SEAP production by measuring AUC after 20 to 24 hrs by colorimetric assay relative to N-cyclohexyl-2-(5-methyl-4-oxo-3-phenyl-4,5-dihydro-3H-pyrimido[5,4-b]indol-2-ylthio)acetamide; assay type: cell-based
[13] = target: T3, Toll-like receptor 4 (Mus musculus); assay: Agonist activity at mouse TLR4 expressed in HEK293 blue cells assessed as induction of NF-kappaB activation-mediated SEAP production by measuring AUC after 20 to 24 hrs by colorimetric assay relative to N-cyclohexyl-2-(5-methyl-4-oxo-3-phenyl-4,5-dihydro-3H-pyrimido[5,4-b]indol-2-ylthio)acetamide; assay type: cell-based
[14] = target: T3, Toll-like receptor 4 (Mus musculus); assay: Agonist activity at TLR4 in C57BL/6 mouse primary BMDC assessed as induction of IL-6 release at 5 uM after 18 hrs by ELISA relative to N-cyclohexyl-2-(5-methyl-4-oxo-3-phenyl-4,5-dihydro-3H-pyrimido[5,4-b]indol-2-ylthio)acetamide

T1 sequence (O00206 whole entry): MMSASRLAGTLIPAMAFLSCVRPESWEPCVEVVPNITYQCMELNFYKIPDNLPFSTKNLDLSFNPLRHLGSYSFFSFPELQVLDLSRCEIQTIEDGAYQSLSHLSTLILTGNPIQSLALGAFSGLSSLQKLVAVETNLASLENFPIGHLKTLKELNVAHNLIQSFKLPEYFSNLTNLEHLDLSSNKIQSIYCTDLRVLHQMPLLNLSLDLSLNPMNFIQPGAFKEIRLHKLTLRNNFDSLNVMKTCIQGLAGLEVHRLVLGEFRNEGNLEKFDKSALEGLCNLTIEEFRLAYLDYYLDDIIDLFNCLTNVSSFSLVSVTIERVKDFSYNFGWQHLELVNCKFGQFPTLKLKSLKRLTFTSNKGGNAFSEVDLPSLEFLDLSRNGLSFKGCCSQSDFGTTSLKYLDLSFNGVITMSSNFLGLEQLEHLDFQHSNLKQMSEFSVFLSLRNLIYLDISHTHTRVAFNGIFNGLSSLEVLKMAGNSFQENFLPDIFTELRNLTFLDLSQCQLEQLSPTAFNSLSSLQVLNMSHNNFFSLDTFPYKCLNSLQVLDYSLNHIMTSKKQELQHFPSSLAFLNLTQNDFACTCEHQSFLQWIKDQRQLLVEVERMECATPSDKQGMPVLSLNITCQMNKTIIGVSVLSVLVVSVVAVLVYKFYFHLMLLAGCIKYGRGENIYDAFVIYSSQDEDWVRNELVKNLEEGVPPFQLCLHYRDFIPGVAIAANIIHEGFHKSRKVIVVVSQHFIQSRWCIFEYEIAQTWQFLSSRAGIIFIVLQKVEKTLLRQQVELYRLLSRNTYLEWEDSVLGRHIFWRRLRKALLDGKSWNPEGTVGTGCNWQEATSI

Q: Which results are given for `Cn1c2ccccc2c2nc(SCC(=O)NC3CCCCC3)n(-c3ccccc3)c(=O)c21`?
A: EC50 [1]: 8.26 µM; EC50 [2]: 3.17 µM; viability at 18 h, 5 µM [3]: 97 to 106%; Activity [4]: Active; Activity [5]: Active; Activity [6]: Non-Toxic; Activity [7]: Active; Activity [8]: Active; Activity [9]: Active; Activity [10]: Active; Activity [11]: Active

Q: Which results are given for `Cn1c2ccc(-c3ccc4ccccc4c3)cc2c2nc(SCC(=O)NC3CCCCC3)n(-c3ccccc3)c(=O)c21`?
A: EC50 [1]: 0.92 µM; EC50 [2]: 2.01 µM; Activity [12]: 1300%; Activity [13]: 78%; viability at 18 h, 5 µM [3]: 84%; Activity [14]: 137%; Activity [4]: Active; Activity [5]: Active; Activity [6]: Non-Toxic; Activity [7]: Active; Activity [11]: Active

Q: Which results are given for `Cn1c2c(c3nc(SCC(=O)NC4CCCCC4)n(-c4ccccc4)c(=O)c31)CCCCC2`?
A: EC50 [1]: > 10 µM; EC50 [2]: 8.8 µM; Activity [12]: 46%; Activity [13]: 44%; viability at 18 h, 5 µM [3]: 95%; Activity [14]: 93%; Activity [6]: Non-Toxic; Activity [7]: Active; Activity [8]: Active; Activity [9]: Active; Activity [10]: Active; Activity [11]: Active

Q: What does the source list for `Cn1c2ccc(-c3ccccc3)cc2c2nc(SCC(=O)NC3CCCCC3)n(-c3ccccc3)c(=O)c21`?
A: EC50 [1]: 0.43 µM; EC50 [2]: 0.82 µM; Activity [12]: 1560%; Activity [13]: 223%; viability at 18 h, 5 µM [3]: 93%; Activity [14]: 123%; Activity [4]: Active; Activity [5]: Active; Activity [6]: Non-Toxic; Activity [7]: Active; Activity [8]: Active; Activity [9]: Active; Activity [10]: Active; Activity [11]: Active
